The target of assay [1] is Induced myeloid leukemia cell differentiation protein Mcl-1/BH3-interacting domain death agonist (Homo sapiens, UniProt Q07820). The assay is described as follows: Inhibition of His-tagged Mcl-1/5-carboxyfluorescein-Bid (unknown origin) after 1 hr by fluorescence polarization assay. Format: protein assay. The gist of the method:
(§1)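 Fluorescence polarization competition: a small molecule competes with a fluorescent-tagged BH3 peptide (Bak for Bcl-xL, Bid for Mcl-1) for binding to the anti-apoptotic protein. Run in triplicate.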
On the technique in general: In fluorescence polarisation assays a small probe gives low polarisation when free and higher when bound to something large.

A further assay deals with Bcl-xL/BAK (Homo sapiens, UniProt Q07817). The assay is described as follows: Inhibition of His-tagged Bcl-xL/5-carboxyfluorescein-Bak (unknown origin) after 1 hr by fluorescence polarization assay. It is filed as protein assay. The gist of the method:
as §1

Assay [2] deals with T1, BH3-interacting domain death agonist (Homo sapiens) (UniProt P55957).
T1 sequence (whole entry): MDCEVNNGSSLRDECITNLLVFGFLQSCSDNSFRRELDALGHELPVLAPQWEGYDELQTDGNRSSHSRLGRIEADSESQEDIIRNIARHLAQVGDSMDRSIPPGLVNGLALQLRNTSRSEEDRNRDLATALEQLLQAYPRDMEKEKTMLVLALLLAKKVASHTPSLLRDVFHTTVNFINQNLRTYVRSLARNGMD
The assay is described as follows: Binding affinity to Bid (unknown origin) assessed as micelles formation at 0.25 to 5 equivalent by 1H NMR spectra analysis.

Assay [3] deals with T1, BH3-interacting domain death agonist (Homo sapiens). Put plainly: Binding affinity to Bid (unknown origin) assessed as induction of chemical shift perturbations by NMR titration method.
Assay [4] addresses Induced myeloid leukemia cell differentiation protein Mcl-1 (Homo sapiens) (UniProt Q07820). The assay is described as follows: Binding affinity to Mcl-1 (unknown origin) assessed as effect on protein HN resonances at 1.5 equivalent by HSQC 1H-15N NMR spectroscopy.
In assay [5] the target is Bcl-2-like protein 1 (Homo sapiens) (UniProt Q07817). Put plainly: Binding affinity to Bcl-XL (unknown origin) assessed as effect on protein HN resonances at 1.5 equivalent by HSQC 1H-15N NMR spectroscopy. The gist of the method:
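Ligand titration into Bcl-xL, followed by 1H-15N HSQC spectra recorded on an 800 MHz spectrometer with a 5 mm z-gradient TCI cryoprobe.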

A further assay deals with HCT-116. Put plainly: Cytotoxicity against human HCT116 cells assessed as decrease in cell viability after 72 hrs by resazurin dye based fluorescence assay. It is filed as functional.
In assay [6] the target is T1, BH3-interacting domain death agonist (Homo sapiens). The assay is described as follows: Binding affinity to Bid (unknown origin) at 2 equivalent assessed as interaction at Asp16/Ser17/Met18/Asp19 and Arg20 residues by 2D 1H-1H TOCSY analysis.

Drawing on ChEMBL document CHEMBL4477185, “Anacardic Acids from Knema hookeriana as Modulators of Bcl-xL/Bak and Mcl-1/Bid Interactions” (J Nat Prod, 2016), this text covers Ki and Activity for twelve compounds.

As usually defined, the Ki is a dissociation constant, usually derived from enzyme kinetics or from competition with a known ligand. A low value points to tighter binding.

The source made the active and inactive calls. The calls are words filed in the database; no cut-off is given here.

Chain of Bcl-xL/BAK (Q07817 whole entry): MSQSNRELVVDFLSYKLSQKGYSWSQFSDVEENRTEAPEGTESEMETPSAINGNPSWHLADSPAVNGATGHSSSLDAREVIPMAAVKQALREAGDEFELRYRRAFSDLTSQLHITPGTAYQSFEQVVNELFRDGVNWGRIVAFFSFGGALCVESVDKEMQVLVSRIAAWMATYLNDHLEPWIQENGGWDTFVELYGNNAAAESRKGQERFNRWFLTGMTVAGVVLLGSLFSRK
Chain of Bcl-xL/BAK (Q16611 whole entry, further chain): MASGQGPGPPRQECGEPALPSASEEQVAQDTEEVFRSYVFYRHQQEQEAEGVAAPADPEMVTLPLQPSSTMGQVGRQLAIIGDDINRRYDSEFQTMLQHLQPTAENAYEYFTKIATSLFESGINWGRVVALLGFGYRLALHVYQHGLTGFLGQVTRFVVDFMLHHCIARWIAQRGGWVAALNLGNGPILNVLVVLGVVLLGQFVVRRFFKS
Chain of Induced myeloid leukemia cell differentiation protein Mcl-1/BH3-interacting domain death agonist (Q07820 whole entry, one chain of several, the tested form may be a part): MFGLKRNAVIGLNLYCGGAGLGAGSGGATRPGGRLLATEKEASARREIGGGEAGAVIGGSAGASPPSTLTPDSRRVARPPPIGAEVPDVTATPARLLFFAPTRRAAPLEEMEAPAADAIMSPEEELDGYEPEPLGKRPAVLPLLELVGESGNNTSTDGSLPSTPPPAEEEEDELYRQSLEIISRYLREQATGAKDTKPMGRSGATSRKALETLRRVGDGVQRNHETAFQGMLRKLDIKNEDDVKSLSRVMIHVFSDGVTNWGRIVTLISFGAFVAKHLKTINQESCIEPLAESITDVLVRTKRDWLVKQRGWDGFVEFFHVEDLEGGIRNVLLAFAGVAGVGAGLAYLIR
Chain of Bcl-2-like protein 1 (Homo sapiens) (Q07817 whole entry): as the sequence (Q07817 whole entry) above
Chain of Induced myeloid leukemia cell differentiation protein Mcl-1 (Homo sapiens) (Q07820 whole entry): as the sequence (Q07820 whole entry, one chain of several, the tested form may be a part) above

With `CCCC/C=C\CCCCCCCc1cc(O)cc(O)c1C(C)=O`, the figures for the inhibitory constant (Ki) (in assay [1]; at Bcl-xL/BAK) were more than 33 µM and more than 23 µM, respectively.
For the compound `CC(C)=CCC[C@@H](C)[C@H]1C=C[C@@]2(C(=O)O)[C@H](CC(C)=C[C@@H]2/C=C(\C)C2CCC(C(=O)O)CC2)C1` (some centres undefined) [MEIOGYNIN A], the Ki on Bcl-xL/BAK amounted to 2.6 µM.
On to `CCCCCCCCCCCCCc1cccc(O)c1C(=O)O` [GINKGOLIC ACID 13:0], for which, in assay [2], the Activity entry was “Dose-dependent effect”. The outcome in assay [3] and in assay [6] was Active. For the same compound, the outcome (in assay [4]; in assay [5]; with HCT-116) was inactive. The inhibition constant Ki (in assay [1]; at Bcl-xL/BAK) was 0.2 µM in each case.
For `CCCCCCCCCCCCCc1cccc(O)c1`, the values for the inhibition constant Ki (in assay [1]; at Bcl-xL/BAK) were more than 33 µM and more than 23 µM, respectively.
As to `CCCCCCCCCCCc1cc(O)cc(O)c1C(C)=O`, the figures for the Ki (in assay [1]; at Bcl-xL/BAK) were more than 33 µM and more than 23 µM, respectively.
Turning to `CCCC/C=C\CCCCCc1cccc(O)c1C(=O)O`, the Ki turned out to be 5.8 µM in assay [1] and 3.2 µM at Bcl-xL/BAK. Also, the outcome in the assay with HCT-116 was inactive.
For `CCCC/C=C\CCCCCc1cc(O)cc(O)c1C(C)=O`, the inhibition constant (Ki) in assay [1] is more than 33 µM; on Bcl-xL/BAK it was more than 23 µM.
For the compound `CCCCCCCCCc1cccc(O)c1C(=O)O`, the inhibition constant (Ki) in assay [1] is 17.7 µM; at Bcl-xL/BAK, more than 23 µM. Also, in the assay with HCT-116, the outcome was inactive.
`O=C(O)c1c(O)cccc1CCCCCCCCc1ccccc1`: the values for the Ki (in assay [1]; on Bcl-xL/BAK) were 3.7 µM and 16.3 µM, respectively. The result in the assay with HCT-116 was inactive.
With `CCCCCCCCCCCc1cccc(O)c1C(=O)O`, the inhibition constant (Ki) was determined as 0.7 µM in assay [1] and 1.2 µM on Bcl-xL/BAK. Besides, the outcome with HCT-116 was inactive.
For the compound `CCCC/C=C\CCCCCCCc1cccc(O)c1`, the figures for the Ki (in assay [1]; at Bcl-xL/BAK) were more than 33 µM and more than 23 µM, respectively.
Turning to `CCCC/C=C\CCCCCCCc1cccc(O)c1C(=O)O`, the values for the Ki (in assay [1]; at Bcl-xL/BAK) were 0.2 µM and 0.3 µM, respectively. For the same compound, the outcome in the assay on HCT-116 was inactive.
